ChEMBL document CHEMBL1153179, “Optimization of orally bioavailable alkyl amine renin inhibitors” (Bioorg Med Chem Lett, 2010)
One block for each compound: values may come before it. Activity calls are given as the source filed them. The calls are words filed in the database; no cut-off is given here.

What was measured:
[1] = target: T1, Renin (Homo sapiens, UniProt P00797); assay: Inhibition of trypsin-activated human recombinant renin
T1 sequence (P00797 whole entry): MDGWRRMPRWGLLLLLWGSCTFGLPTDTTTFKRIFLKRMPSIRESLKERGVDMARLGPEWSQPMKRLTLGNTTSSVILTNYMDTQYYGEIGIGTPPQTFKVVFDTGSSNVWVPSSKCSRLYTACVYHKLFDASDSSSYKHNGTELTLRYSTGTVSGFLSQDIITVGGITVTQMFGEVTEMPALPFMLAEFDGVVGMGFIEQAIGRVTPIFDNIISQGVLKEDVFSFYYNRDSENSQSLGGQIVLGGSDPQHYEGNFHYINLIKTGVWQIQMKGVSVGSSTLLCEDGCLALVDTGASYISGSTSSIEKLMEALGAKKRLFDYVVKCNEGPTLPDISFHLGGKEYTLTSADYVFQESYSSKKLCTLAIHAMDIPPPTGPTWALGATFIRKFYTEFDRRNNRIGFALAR

[2] = target: T1, Renin; assay: Inhibition of human recombinant renin assessed as decrease in plasma renin activity by competitive radioimmunoassay in presence of human plasma
[3] = Cmax in rat at 10 mg/kg, po; format: ADME, organism-based; set-up: dose 10 mg/kg, route oral; conditions: in vivo
[4] = Tmax in rat at 10 mg/kg, po; format: ADME, organism-based; set-up: dose 10 mg/kg, route oral; conditions: in vivo
[5] = (§1) AUC (0 to t) in rat at 10 mg/kg, po; format: ADME, organism-based, Plasma; set-up: dose 10 mg/kg, route oral; conditions: plasma
[6] = Half life in rat at 10 mg/kg, po; format: ADME, organism-based; set-up: dose 10 mg/kg, route oral; conditions: in vivo
[7] = Clearance in rat at 2 mg/kg, iv; format: ADME, organism-based; set-up: dose 2 mg/kg, route intravenous; conditions: in vivo
[8] = Volume of distribution at steady state in rat at 10 mg/kg, po or 2 mg/kg, iv; format: ADME, organism-based; conditions: in vivo, read-out: Vdss
[9] = (§2) Oral bioavailability in rat at 10 mg/kg; format: ADME, organism-based; conditions: in vivo
[10] = Selectivity for human recombinant renin over beta-secretase
[11] = Selectivity for human recombinant renin over cathepsin D
[12] = Selectivity for human recombinant renin over cathepsin E
[13] = Half life in human liver microsomes; format: ADME, Microsome
[14] = Cmax in cynomolgus monkey at 1 mg/kg, po; format: ADME, organism-based, Macaca fascicularis; set-up: dose 1 mg/kg, route oral; conditions: in vivo
[15] = Tmax in cynomolgus monkey at 1 mg/kg, po; format: ADME, organism-based, Macaca fascicularis; set-up: dose 1 mg/kg, route oral; conditions: in vivo
[16] = AUC (0 to t) in cynomolgus monkey at 1 mg/kg, po; format: ADME, organism-based, Macaca fascicularis; set-up: dose 1 mg/kg, route oral; conditions: plasma
[17] = Half life in cynomolgus monkey at 1 mg/kg, po; format: ADME, organism-based, Macaca fascicularis; set-up: dose 1 mg/kg, route oral; conditions: in vivo
[18] = Clearance in cynomolgus monkey at 1 mg/kg, iv; format: ADME, organism-based, Macaca fascicularis; set-up: dose 1 mg/kg, route intravenous; conditions: in vivo
[19] = Volume of distribution at steady state in cynomolgus monkey at 1 mg/kg, iv or 1 mg/kg, po; format: ADME, organism-based, Macaca fascicularis; conditions: in vivo, read-out: Vdss
[20] = Oral bioavailability in cynomolgus monkey at 1 mg/kg; format: ADME, organism-based, Macaca fascicularis; conditions: in vivo
Procedure, shortened: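 Cynomolgus monkeys were dosed with the fumarate salt orally at 1 mg/kg and intravenously at 1 mg/kg. Oral bioavailability (F, %) was reported alongside oral Cmax, tmax, AUC(0-t), oral t1/2, IV clearance and Vss.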

[21] = tested on: Rattus norvegicus; assay: Reduction in mean blood pressure in double transgenic rat model of hypertension at 10 mg/kg, po after >20 hrs; format: functional, organism-based; set-up: dose 10 mg/kg
Procedure, shortened: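 Double transgenic rats expressing human renin and human angiotensinogen (dTGR) given a single 10 mg/kg oral dose; mean arterial pressure followed over 24 h against vehicle-treated animals, with statistical significance assessed.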

[22] = Cmax in cynomolgus monkey at 2 mg/kg, po; format: ADME, organism-based, Macaca fascicularis; set-up: dose 2 mg/kg, route oral; conditions: in vivo
[23] = Tmax in cynomolgus monkey at 2 mg/kg, po; format: ADME, organism-based, Macaca fascicularis; set-up: dose 2 mg/kg, route oral; conditions: in vivo
[24] = Volume of distribution at steady state in cynomolgus monkey at 1 mg/kg, iv or 2 mg/kg, po; format: ADME, organism-based, Macaca fascicularis; conditions: in vivo, read-out: VDss
[25] = Oral bioavailability in cynomolgus monkey at 2 mg/kg; format: ADME, organism-based, Macaca fascicularis; conditions: in vivo
[26] = AUC (0 to 32 hrs) in cynomolgus monkey at 2 mg/kg, po; format: ADME, organism-based, Macaca fascicularis; set-up: time < 32 hr, dose 2 mg/kg, route oral; conditions: plasma
[27] = Half life in cynomolgus monkey at 2 mg/kg, po; format: ADME, organism-based, Macaca fascicularis; set-up: dose 2 mg/kg, route oral; conditions: in vivo
[28] = tested on: Rattus norvegicus; assay: as §1; format: ADME, organism-based, Plasma; set-up: dose 10 mg/kg, route oral; conditions: in vivo
[29] = tested on: Rattus norvegicus; assay: as §2; format: ADME, organism-based; conditions: in vivo

- IC50 [1]: 0.87 nM
- IC50 [2]: 7.7 nM
Compound: CCNC[C@H](CC1CCCCC1)NC(=O)N1CCC[C@@H]([C@@H](OCCNC(=O)OC)c2cccc(Cl)c2)C1

- IC50 [1]: 0.48 nM
- IC50 [2]: 0.82 nM
- Cmax [3]: 94 ng/mL
- Tmax [4]: 3 h
- AUC(0-t) [5]: 301 ng·h/mL
- half-life [6]: 9.7 h
- clearance [7]: 36 mL/min/kg
- Vd [8]: 19 L/kg
- bioavailability [9]: 9.4%
- Selectivity ratio [10]: > 1000
- Selectivity ratio [11]: > 1000
- Selectivity ratio [12]: > 1000
- half-life [13]: > 0.5 h
- Cmax [14]: 33.3 ng/mL
- Tmax [15]: 1 h
- AUC(0-t) [16]: 130 ng·h/mL
- half-life [17]: 29.2 h
- clearance [18]: 11.7 mL/min/kg
- Vd [19]: 9.8 L/kg
- bioavailability [20]: 9.9%
Compound: CNC[C@H](CC1CCCCC1)NC(=O)N1CCC[C@@H]([C@@H](OCCNC(=O)OC)c2cccc(Cl)c2)C1
- Activity [21]: Active

- IC50 [1]: 2.1 nM
- IC50 [2]: 18 nM
Compound: CCNC[C@H](CC1CCCCC1)NC(=O)N1CCC[C@@H]([C@@H](OCCNC(=O)OC)c2cccc(F)c2)C1

- IC50 [1]: 0.18 nM
- IC50 [2]: 3.7 nM
- Cmax [3]: 5 ng/mL
- Tmax [4]: 0.9 h
- AUC(0-t) [5]: 10 ng·h/mL
- half-life [6]: 1.8 h
- clearance [7]: 34 mL/min/kg
- Vd [8]: 29 L/kg
- bioavailability [9]: 0.3%
Compound: CNC[C@H](CC1CCCCC1)NC(=O)N1CCC[C@@H]([C@@](O)(CCCNC(=O)OC)c2cccc(Cl)c2)C1

- IC50 [1]: 0.62 nM
- IC50 [2]: 2.1 nM
Compound: CNC[C@H](CC1CCCCC1)NC(=O)N1CCC[C@@H]([C@@H](OCCNC(=O)OC)c2cc(Cl)ccc2F)C1

- IC50 [1]: 57 nM
Compound: CCCC(=O)NCCC[C@@](O)(c1cccc(Cl)c1)[C@@H]1CCCN(C(=O)N[C@H](CNC)CC2CCCCC2)C1

- AUC(0-t) [5]: 472 ng·h/mL
- clearance [18]: 5.2 mL/min/kg
- Cmax [22]: 116 ng/mL
- Tmax [23]: 2.7 h
- Vd [24]: 6.1 L/kg
- bioavailability [25]: 16%
- AUC(0-t) at 32 h [26]: 615 ng·h/mL
- half-life [27]: 15 h
Compound: CNC[C@H](CC1CCCCC1)NC(=O)N1CCC[C@@H]([C@@](O)(CCCCOC)c2cccc(Cl)c2)C1

- IC50 [1]: 0.58 nM
- IC50 [2]: 3.3 nM
Compound: COC(=O)NCCO[C@@H](c1cccc(F)c1)[C@@H]1CCCN(C(=O)N[C@H](CN)CC2CCCCC2)C1

- IC50 [1]: 0.52 nM
- IC50 [2]: 1.5 nM
- Cmax [3]: 54 ng/mL
- Tmax [4]: 4 h
- AUC [28]: 166 ng·h/mL
- half-life [6]: 7.2 h
- Vd [8]: 38 L/kg
- F [29]: 13.1%
Compound: CNC[C@H](CC1CCCCC1)NC(=O)N1CCC[C@@H]([C@@H](OCCNC(=O)OC)c2cc(F)cc(Cl)c2)C1

- AUC(0-t) [5]: 832 ng·h/mL
- half-life [6]: 5.9 h
Compound: CCOCCCO[C@@H](c1ccccc1)[C@@H]1CCCN(C(=O)N[C@H](CNC)CC2CCCCC2)C1

- IC50 [1]: 0.59 nM
- IC50 [2]: 1.8 nM
- Cmax [3]: 123 ng/mL
- Tmax [4]: 2 h
- AUC(0-t) [5]: 380 ng·h/mL
- half-life [6]: 12.7 h
- clearance [7]: 58 mL/min/kg
- Vd [8]: 61 L/kg
- bioavailability [9]: 22.1%
Compound: CNC[C@H](CC1CCCCC1)NC(=O)N1CCC[C@@H]([C@@H](OCCNC(=O)OC)c2cccc(F)c2)C1

- IC50 [1]: 14 nM
- IC50 [2]: 170 nM
Compound: CCOC(=O)NCCC[C@@](O)(c1cccc(Cl)c1)[C@@H]1CCCN(C(=O)N[C@H](CNC)CC2CCCCC2)C1

- IC50 [1]: 46 nM
- IC50 [2]: 297 nM
Compound: CNC[C@H](CC1CCCCC1)NC(=O)N1CCC[C@@H]([C@@](O)(CCCNS(N)(=O)=O)c2cccc(Cl)c2)C1

- IC50 [1]: 0.62 nM
- IC50 [2]: 2.7 nM
Compound: CNC[C@H](CC1CCCCC1)NC(=O)N1CCC[C@@H]([C@@H](OCCNC(=O)OC)c2cc(F)ccc2F)C1

- IC50 [1]: 0.23 nM
- IC50 [2]: 1.2 nM
Compound: CNC[C@H](CC1CCCCC1)NC(=O)N1CCC[C@@H]([C@@H](OCCNC(=O)OC)c2cc(F)cc(F)c2)C1
